Data published in ChEMBL document CHEMBL1140227, “Histone deacetylase inhibitors through click chemistry” (J Med Chem, 2008).

Legend:
Assay type in all cases: functional
HCC 2998 = test: Growth inhibition of human HCC2998 cells at 10 uM relative to control; details: values are per cent of control
In short: (§1)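 Single-dose preliminary screen in the NCI human cancer cell line panel, run by the NIH. Percent inhibition of cell line growth was calculated by comparison with untreated samples.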

SF-539 = test: Growth inhibition of human SF539 cells at 10 uM relative to control; details: values are per cent of control; in short: as §1
IGROV-1 = test: Growth inhibition of human IGROV1 cells at 10 uM relative to control; details: values are per cent of control; in short: as §1
SK-OV-3 = test: Growth inhibition of human SKOV3 cells at 10 uM relative to control; details: values are per cent of control; in short: as §1
T47D = test: Growth inhibition of human T47D cells at 10 uM relative to control; details: values are per cent of control
In short: (§2)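 Single-dose NCI human tumour cell line screen, run by the NIH. Percent inhibition of cell line growth was calculated by comparison with untreated samples.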

SN12C = test: Growth inhibition of human SN12C cells at 10 uM relative to control; details: values are per cent of control; in short: as §1
SK-MEL-2 = test: Growth inhibition of human SK-MEL-2 cells at 10 uM relative to control; details: values are per cent of control; in short: as §1
BT-549 = test: Growth inhibition of human BT549 cells at 10 uM relative to control; details: values are per cent of control; in short: as §1
K562 = test: Growth inhibition of human K562 cells at 10 uM relative to control; details: values are per cent of control; in short: as §1
OVCAR-3 = test: Growth inhibition of human OVCAR-3 cells at 10 uM relative to control; details: values are per cent of control; in short: as §1
MOLT-4 = test: Growth inhibition of human MOLT4 cells at 10 uM relative to control; details: values are per cent of control; in short: as §1
TK-10 = test: Growth inhibition of human TK10 cells at 10 uM relative to control; details: values are per cent of control; in short: as §2
EKVX = test: Growth inhibition of human EKVX cells at 10 uM relative to control; details: values are per cent of control; in short: as §1
OVCAR-5 = test: Growth inhibition of human OVCAR5 cells at 10 uM relative to control; details: values are per cent of control; in short: as §1
MDA-MB-468 = test: Growth inhibition of human MDA-MB-468 cells at 10 uM relative to control; details: values are per cent of control; in short: as §1
NCI-H322M = test: Growth inhibition of human NCI-H322M cells at 10 uM relative to control; details: values are per cent of control; in short: as §1
HCT-116 = test: Growth inhibition of human HCT116 cells at 10 uM relative to control; details: values are per cent of control; in short: as §1
HT-29 = test: Growth inhibition of human HT-29 cells at 10 uM relative to control; details: values are per cent of control; in short: as §1
SNB-75 = test: Growth inhibition of human SNB75 cells at 10 uM relative to control; details: values are per cent of control; in short: as §2
DU-145 = test: Growth inhibition of human DU145 cells at 10 uM relative to control; details: values are per cent of control; in short: as §1
[1] = Growth inhibition of human Hs 578T cells at 10 uM relative to control; details: values are per cent of control; in short: as §1
A549 = test: Growth inhibition of human A549 cells at 10 uM relative to control; details: values are per cent of control; in short: as §1
M14 = test: Growth inhibition of human M14 cells at 10 uM relative to control; details: values are per cent of control; in short: as §1
HL-60(TB) = test: Growth inhibition of human HL-60(TB) cells at 10 uM relative to control; details: read-out: INH
In short: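 Single-dose cell line screen run by the NCI (NIH) in its human cancer cell line panel, which includes the leukemia line HL-60(TB). Percent growth inhibition was calculated by comparison with untreated samples.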

UACC-257 = test: Growth inhibition of human UACC257 cells at 10 uM relative to control; details: values are per cent of control; in short: as §2
SF-295 = test: Growth inhibition of human SF295 cells at 10 uM relative to control; details: values are per cent of control; in short: as §1
Malme-3M = test: Growth inhibition of human MALME-3M cells at 10 uM relative to control; details: values are per cent of control; in short: as §1
cells = details: Homo sapiens, Cancer cell lines
CCRF-CEM = test: Growth inhibition of human CCRF-CEM cells at 10 uM relative to control; details: values are per cent of control; in short: as §1
MCF7 = test: Growth inhibition of human MCF7 cells at 10 uM relative to control; details: values are per cent of control; in short: as §1
A498 = test: Growth inhibition of human A498 cells at 10 uM relative to control; details: values are per cent of control; in short: as §1
NCI/ADR-RES = test: Growth inhibition of human NCI/ADR-RES cells at 10 uM relative to control; details: values are per cent of control; in short: as §1
OVCAR-8 = test: Growth inhibition of human OVCAR8 cells at 10 uM relative to control; details: values are per cent of control; in short: as §1
UACC-62 = test: Growth inhibition of human UACC62 cells at 10 uM relative to control; details: values are per cent of control; in short: as §2
SW-620 = test: Growth inhibition of human SW620 cells at 10 uM relative to control; details: values are per cent of control; in short: as §2
MDA-MB-435 = test: Growth inhibition of human MDA-MB-435 cells at 10 uM relative to control; details: values are per cent of control; in short: as §1
SK-MEL-5 = test: Growth inhibition of human SK-MEL-5 cells at 10 uM relative to control; details: values are per cent of control; in short: as §1
HOP-62 = test: Growth inhibition of human HOP62 cells at 10 uM relative to control; details: values are per cent of control; in short: as §1
NCI-H23 = test: Growth inhibition of human NCI-H23 cells at 10 uM relative to control; details: values are per cent of control; in short: as §1
[2] = Growth inhibition of human RPMI8266 cells at 10 uM relative to control; details: values are per cent of control; in short: as §1
U-251 = test: Growth inhibition of human U251 cells at 10 uM relative to control; details: values are per cent of control; in short: as §2
HCT-15 = test: Growth inhibition of human HCT15 cells at 10 uM relative to control; details: values are per cent of control; in short: as §1
NCI-H226 = test: Growth inhibition of human NCI-H226 cells at 10 uM relative to control; details: values are per cent of control; in short: as §1
UO-31 = test: Growth inhibition of human UO31 cells at 10 uM relative to control; details: values are per cent of control; in short: as §2
OVCAR-4 = test: Growth inhibition of human OVCAR4 cells at 10 uM relative to control; details: values are per cent of control; in short: as §1
PC-3 = test: Growth inhibition of human PC3 cells at 10 uM relative to control; details: values are per cent of control; in short: as §1
COLO 205 = test: Growth inhibition of human COLO205 cells at 10 uM relative to control; details: values are per cent of control; in short: as §1
SNB-19 = test: Growth inhibition of human SNB19 cells at 10 uM relative to control; details: values are per cent of control; in short: as §1
786-0 = test: Growth inhibition of human 786-0 cells at 10 uM relative to control; details: values are per cent of control; in short: as §1
KM12 = test: Growth inhibition of human KM12 cells at 10 uM relative to control; details: values are per cent of control; in short: as §1
ACHN = test: Growth inhibition of human ACHN cells at 10 uM relative to control; details: values are per cent of control; in short: as §1
SF-268 = test: Growth inhibition of human SF268 cells at 10 uM relative to control; details: values are per cent of control; in short: as §1
NCI-H460 = test: Growth inhibition of human NCI-H460 cells at 10 uM relative to control; details: values are per cent of control; in short: as §1
NCI-H522 = test: Growth inhibition of human NCI-H522 cells at 10 uM relative to control; details: values are per cent of control; in short: as §1
MDA-MB-231 = test: Growth inhibition of human MDA-MB-231 cells at 10 uM relative to control; details: values are per cent of control; in short: as §1

O=C(Cn1cc(C(=O)NO)nn1)c1ccccc1
growth, % of control at 10 µM (HCC 2998): 107%
growth, % of control at 10 µM (SF-539): 118%
growth, % of control at 10 µM (IGROV-1): 100%
growth, % of control at 10 µM (SK-OV-3): 109%
growth, % of control at 10 µM (T47D): 102%
growth, % of control at 10 µM (SN12C): 97.7%
growth, % of control at 10 µM (SK-MEL-2): -26.8%
growth, % of control at 10 µM (BT-549): 108%
growth, % of control at 10 µM (K562): 85.1%
growth, % of control at 10 µM (OVCAR-3): 146%
growth, % of control at 10 µM (MOLT-4): 110%
growth, % of control at 10 µM (TK-10): 113%
growth, % of control at 10 µM (EKVX): 108%
growth, % of control at 10 µM (OVCAR-5): 84.1%
growth, % of control at 10 µM (MDA-MB-468): 110%
growth, % of control at 10 µM (NCI-H322M): 95.9%
growth, % of control at 10 µM (HCT-116): 97.3%
growth, % of control at 10 µM (HT-29): 115%
growth, % of control at 10 µM (SNB-75): 117%
growth, % of control at 10 µM (DU-145): 135%
growth, % of control at 10 µM [1]: 90%
growth, % of control at 10 µM (A549): 103%
growth, % of control at 10 µM (M14): 94.1%
growth, % of control at 10 µM (HL-60(TB)): 136%
growth, % of control at 10 µM (UACC-257): 112%
growth, % of control at 10 µM (SF-295): 126%
growth, % of control at 10 µM (Malme-3M): 107%
inhibition at 10 µM (cells): > 95%
growth, % of control at 10 µM (CCRF-CEM): 92.1%
growth, % of control at 10 µM (MCF7): 112%
growth, % of control at 10 µM (A498): 67.6%
growth, % of control at 10 µM (NCI/ADR-RES): 91.3%
growth, % of control at 10 µM (OVCAR-8): 96.2%
growth, % of control at 10 µM (UACC-62): 93.3%
growth, % of control at 10 µM (SW-620): 94.8%
growth, % of control at 10 µM (MDA-MB-435): 106%
growth, % of control at 10 µM (SK-MEL-5): 111%
growth, % of control at 10 µM (HOP-62): 118%
growth, % of control at 10 µM (NCI-H23): 110%
growth, % of control at 10 µM [2]: 79.8%
growth, % of control at 10 µM (U-251): 96.9%
growth, % of control at 10 µM (HCT-15): 108%
growth, % of control at 10 µM (NCI-H226): 87.6%
growth, % of control at 10 µM (UO-31): 84.7%
growth, % of control at 10 µM (OVCAR-4): 112%
growth, % of control at 10 µM (PC-3): 82.1%
growth, % of control at 10 µM (COLO 205): 123%
growth, % of control at 10 µM (SNB-19): 95.9%
growth, % of control at 10 µM (786-0): 105%
growth, % of control at 10 µM (KM12): 108%
growth, % of control at 10 µM (ACHN): 99.2%
growth, % of control at 10 µM (SF-268): 104%
growth, % of control at 10 µM (NCI-H460): 120%
growth, % of control at 10 µM (NCI-H522): 99.2%
growth, % of control at 10 µM (MDA-MB-231): 101%
